# Published values of several laboratories.
# Effect on: cell growth or viability
Structure (SMILES),cell line,technique,time,IC50
O=C(NC(=S)NCc1ccc(CNC(=S)NC(=O)c2ccc3ccccc3c2)cc1)c1ccc2ccccc2c1,MCF-10A,,48 h,91.4 µM
CC(C)C[C@H](NC(=O)[C@H](Cc1ccccc1)NC(=O)c1cnccn1)B(O)O,P31-FUJ,ATP luminescence,,0.0051 µM
O=C1CCCCC1C1C2C=CC=CC1C(C1CC1)=C2 (stereo not shown),K562,flow cytometry,,0.017 µM
N#Cc1ccc(COC[C@H]2O[C@@H](n3c(NCc4ccc(Cl)c(Cl)c4)nc4c(N)ncnc43)[C@H](O)[C@@H]2O)cc1,CAL-27,,72 h,> 20 µM
O=C(C=C[c-]1cccc1)c1ccc[nH]1.[Fe+2].c1cc[cH-]c1,4T1,MTT,72 h,76.5 µM
COc1cc(Nc2nccc(-c3cnn4nc(OC)ccc34)n2)cc(C(F)(F)F)c1,SCLC-21H,ATP luminescence,,0.36 µM
O=C(C=C[c-]1cccc1)c1sccc1Br.[Fe+2].c1cc[cH-]c1,4T1,MTT,72 h,32.9 µM
CC(C)c1cccc(C(C)C)c1-n1c(Cl)c(Cl)n(-c2c(C(C)C)cccc2C(C)C)c1=[Se],HCT-15,MTT,72 h,14.2 µM
CC(C)C(=O)SCCCCCCC(=O)Nc1nc(-c2ccccc2)cs1,CAL-27,,72 h,1.15 µM
COc1ccc(-c2cnc3c(n2)CCCC3)cc1Cl,MCF-10A,,48 h,35.7 µM
CC(=O)CC(c1ccccc1)c1c(O)c2ccccc2oc1=O (stereo not shown),CAL-27,,72 h,> 20 µM
CCCCCc1ccc(-c2cnc3c(n2)CCCC3)cc1,MCF-10A,,48 h,> 50 µM
C=C1CC[C@@H]2[C@](C)(CO)[C@H](O)CC[C@@]2(C)[C@@H]1C/C=C1/C(=O)OC[C@H]1O,VCaP,CCK-8,72 h,20.4 µM
COc1ccc(-c2cnc3c(n2)CCCC3)nc1,MCF-10A,,48 h,> 50 µM
CN(C)c1ccc2cc(C(=O)N[C@@H](CCCNC(=N)CCl)C(=O)NCc3ccccc3)ccc2c1,4T1,,48 h,11.9 µM
CC1(C)S[C@@H]2[C@H](NC(=O)[C@H](N)c3ccc(O)cc3)C(=O)N2[C@H]1C(=O)O,VCaP,CCK-8,72 h,> 30 µM
CCCCOc1ccc(-c2cnc3c(n2)CCCC3)cc1,MCF-10A,,48 h,25 to 50 µM
Clc1ccc2c(c1)N=C(N1CCNCC1)c1ccccc1N2,CAL-27,,72 h,> 20 µM
Cc1cc(NC(=O)c2cccc3cc(-c4cccc5[nH]nc(N)c45)ccc23)ccc1F,GL261,CCK-8,72 h,> 20 µM
O=C(c1cc(Cl)c(Cl)[nH]1)c1c(O)ccc(Cc2cc(C(c3csc(-c4ccccc4O)n3)c3ccc(O)c(C(=O)c4cc(Cl)c(Cl)[nH]4)c3O)c(O)c(C(=O)c3cc(Cl)c(Cl)[nH]3)c2O)c1O (stereo not shown),MDCK,MTT,72 h,28 µg/mL
O=C(NC(=S)NCCCNC(=S)NC(=O)c1ccc2ccccc2c1)c1ccc2ccccc2c1,MCF-10A,,48 h,90.2 µM
Nc1nc(Nc2ccccc2)nc2c1ncn2[C@@H]1O[C@H](CO)[C@@H](O)[C@H]1O,CAL-27,,72 h,> 20 µM
CCOc1cccc(-c2cnc3c(n2)CCCC3)c1,MCF-10A,,48 h,30.9 µM
CCN1CCN(Cc2ccc(Nc3ncc(F)c(-c4cc(F)c5nc(C)n(C(C)C)c5c4)n3)nc2)CC1,4T1,CCK-8,,> 2 µM
CC(C)c1ccccc1S(=O)(=O)c1cc(N)c2ncccc2c1[N+](=O)[O-],CAL-27,,72 h,> 20 µM
CC(C)Oc1cccc(-c2cnc3c(n2)CCCC3)c1,MCF-10A,,48 h,25 to 50 µM
C=CC1=C(C(=O)O)N2C(=O)[C@@H](NC(=O)/C(=N\OCC(=O)O)c3csc(N)n3)[C@H]2SC1,VCaP,CCK-8,72 h,> 30 µM
CCCCc1ccc2[nH]c(NC(=O)OC)nc2c1,GTL 16,CCK-8,72 h,0.284 µM
COc1cc(OC)c(/C=C/S(=O)(=O)Nc2ccc(OC)c(N)c2)c(OC)c1,N417,trypan blue,96 h,0.004 µM
CCN(CC)CCNC(=O)COc1ccc(OC)cc1,CAL-27,,72 h,> 20 µM
COc1cc(C2Oc3cc([C@H]4Oc5cc(O)cc(O)c5C(=O)[C@@H]4O)ccc3OC2CO)ccc1O (stereo partly shown),SNU-423,CCK-8,72 h,18.8 µM
